These results are taken from the M2OR odorant receptor database.

Positions count from the first letter of the chain named.

Holding throughout (details): stereoisomer not certain
In one assay the target is T1, OR3A1 (Homo sapiens) (UniProt P47881).
T1 sequence (whole entry): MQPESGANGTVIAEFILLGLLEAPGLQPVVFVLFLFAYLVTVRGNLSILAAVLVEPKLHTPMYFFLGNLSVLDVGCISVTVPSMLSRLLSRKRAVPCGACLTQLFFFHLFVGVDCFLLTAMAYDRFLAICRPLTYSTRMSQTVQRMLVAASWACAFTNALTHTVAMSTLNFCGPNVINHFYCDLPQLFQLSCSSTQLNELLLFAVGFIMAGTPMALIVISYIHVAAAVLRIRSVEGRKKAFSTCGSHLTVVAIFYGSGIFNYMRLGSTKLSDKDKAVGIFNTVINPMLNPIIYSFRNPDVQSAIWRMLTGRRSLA
The gist of the method:
(§1)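 Whether a receptor–molecule pair is responsive (active) rests on the original authors' judgment that its measured signal was statistically different from baseline. Pairs without that judgment are non-responsive (inactive). Sources used varied assay methods, commonly transient luciferase assays in mammalian cell lines.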

The target in the next assay is T2, OR2W3 (Homo sapiens) (UniProt Q7Z3T1).
T2 sequence (whole entry): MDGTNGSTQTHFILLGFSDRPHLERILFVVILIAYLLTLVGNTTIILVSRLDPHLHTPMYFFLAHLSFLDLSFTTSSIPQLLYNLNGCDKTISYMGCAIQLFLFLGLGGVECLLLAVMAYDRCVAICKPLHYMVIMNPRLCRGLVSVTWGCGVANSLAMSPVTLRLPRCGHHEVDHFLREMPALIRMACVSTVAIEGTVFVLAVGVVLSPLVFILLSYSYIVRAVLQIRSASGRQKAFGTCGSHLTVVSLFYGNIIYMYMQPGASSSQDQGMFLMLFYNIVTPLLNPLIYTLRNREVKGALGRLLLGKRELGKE
The gist of the method:
as §1

In the next assay the target is T3, OR2Y1 (Homo sapiens) (UniProt Q8NGV0).
T3 sequence (whole entry): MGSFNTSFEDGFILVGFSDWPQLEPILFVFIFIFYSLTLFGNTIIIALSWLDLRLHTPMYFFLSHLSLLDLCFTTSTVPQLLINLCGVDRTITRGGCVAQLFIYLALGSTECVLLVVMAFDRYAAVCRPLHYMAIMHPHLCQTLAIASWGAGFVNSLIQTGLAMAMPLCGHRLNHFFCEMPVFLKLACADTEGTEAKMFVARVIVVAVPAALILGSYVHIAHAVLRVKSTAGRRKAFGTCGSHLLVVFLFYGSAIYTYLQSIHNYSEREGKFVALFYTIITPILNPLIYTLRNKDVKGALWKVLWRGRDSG
In a few lines: as §1

The next assay concerns the target T4, OR2Z1 (Homo sapiens) (UniProt Q8NG97).
T4 sequence (whole entry): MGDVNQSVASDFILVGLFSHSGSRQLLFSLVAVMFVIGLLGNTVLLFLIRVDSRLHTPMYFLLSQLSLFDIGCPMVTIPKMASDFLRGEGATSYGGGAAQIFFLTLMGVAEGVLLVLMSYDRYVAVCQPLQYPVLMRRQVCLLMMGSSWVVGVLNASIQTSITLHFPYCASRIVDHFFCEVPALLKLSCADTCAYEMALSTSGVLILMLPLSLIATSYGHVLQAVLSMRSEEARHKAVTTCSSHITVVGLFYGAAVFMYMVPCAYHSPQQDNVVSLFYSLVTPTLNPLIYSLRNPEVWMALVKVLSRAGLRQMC
The gist of the method: as §1

The target of a further assay is T5, OR3A2 (Homo sapiens) (UniProt P47893).
T5 sequence (whole entry): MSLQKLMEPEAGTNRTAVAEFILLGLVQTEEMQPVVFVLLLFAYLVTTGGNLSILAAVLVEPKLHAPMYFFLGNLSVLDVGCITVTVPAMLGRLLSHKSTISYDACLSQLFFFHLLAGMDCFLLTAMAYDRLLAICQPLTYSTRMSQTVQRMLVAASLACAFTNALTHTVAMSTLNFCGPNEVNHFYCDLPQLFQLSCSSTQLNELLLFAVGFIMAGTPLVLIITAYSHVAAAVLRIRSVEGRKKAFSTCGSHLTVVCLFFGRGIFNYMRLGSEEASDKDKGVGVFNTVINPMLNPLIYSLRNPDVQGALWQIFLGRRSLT
The gist of the method: as §1

Another assay deals with T6, OR3A3 (Homo sapiens) (UniProt P47888).
T6 sequence (whole entry): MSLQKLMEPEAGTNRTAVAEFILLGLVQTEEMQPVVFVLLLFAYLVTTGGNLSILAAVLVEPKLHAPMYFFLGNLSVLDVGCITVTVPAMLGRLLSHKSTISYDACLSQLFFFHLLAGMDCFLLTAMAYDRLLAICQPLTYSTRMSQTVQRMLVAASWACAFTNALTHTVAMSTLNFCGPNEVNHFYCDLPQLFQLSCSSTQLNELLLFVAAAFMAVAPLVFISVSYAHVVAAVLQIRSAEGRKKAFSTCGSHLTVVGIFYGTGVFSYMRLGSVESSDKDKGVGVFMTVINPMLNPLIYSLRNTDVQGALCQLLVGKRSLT
In a few lines: as §1

The target in another assay is T7, OR2W5P (Homo sapiens) (UniProt A6NFC9).
T7 sequence (whole entry): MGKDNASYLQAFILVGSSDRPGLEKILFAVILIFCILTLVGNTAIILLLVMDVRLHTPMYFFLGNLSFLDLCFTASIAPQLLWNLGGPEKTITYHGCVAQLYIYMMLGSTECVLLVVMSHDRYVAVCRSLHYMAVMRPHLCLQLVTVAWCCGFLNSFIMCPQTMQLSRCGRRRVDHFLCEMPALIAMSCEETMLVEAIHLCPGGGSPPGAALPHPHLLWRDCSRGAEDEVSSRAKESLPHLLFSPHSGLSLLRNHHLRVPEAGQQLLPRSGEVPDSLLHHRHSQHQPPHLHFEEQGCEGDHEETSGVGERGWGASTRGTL
In a few lines:
as §1

For the next assay, the system named is T8, OR2Y1.
T8 sequence (whole entry): T3 sequence (whole entry) with V200L
The gist of the method:
as §1

The subject of another assay is T9, OR3A1.
T9 sequence (whole entry): T1 sequence (whole entry) with R125Q
The gist of the method: as §1

The next assay relates to T10, OR3A2 R317K.
T10 sequence (whole entry): T5 sequence (whole entry) with R317K
The gist of the method: as §1
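Note: active if original authors judged signal statistically different from baseline.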

For the compound `Cc1ccc(CC(C)C=O)cc1` (stereo not drawn), the “odorant receptor agonist call” value in the assay with OR3A1 (Homo sapiens) is “active”.
Turning to `CC1=CC(=O)CC(C(C)C)C1` (stereo not drawn), the “odorant receptor agonist call” value with OR3A1 (Homo sapiens) is “active”.
On to `O=CCCc1ccccc1`, for which the “odorant receptor agonist call” value in the assay with OR3A1 (Homo sapiens) is “inactive”.
Take `CC(=O)c1c(C)c([N+](=O)[O-])c(C(C)(C)C)c([N+](=O)[O-])c1C`: the “odorant receptor agonist call” value in the assay with OR2W3 (Homo sapiens), with OR2Y1 (Homo sapiens), with OR2Z1 (Homo sapiens), with OR3A1 (Homo sapiens), with OR3A2 (Homo sapiens) and in the assay with OR3A3 (Homo sapiens) was “inactive” throughout.
For `CC(CO)CS` (stereo not drawn), the “odorant receptor agonist call” value in the assay with OR2W3 (Homo sapiens), with OR2W5P (Homo sapiens), with OR2Y1 (Homo sapiens), in the assay with OR2Z1 (Homo sapiens), with OR3A1 (Homo sapiens) and in the assay with OR3A2 (Homo sapiens) was “inactive” each time. In the assay with OR3A3 (Homo sapiens), the “odorant receptor agonist call” value was “inactive”.
Regarding `CCC1OC(=O)C(O)=C1C` (stereo not drawn), the “odorant receptor agonist call” value in the assay with OR2W3 (Homo sapiens), with OR2W5P (Homo sapiens), with OR2Y1 (Homo sapiens), with OR2Y1, in the assay with OR2Z1 (Homo sapiens) and with OR3A1 (Homo sapiens) was “inactive” each time. Besides, the “odorant receptor agonist call” value in the assay on OR3A1, with OR3A2 (Homo sapiens), with OR3A2 R317K and with OR3A3 (Homo sapiens) was “inactive” throughout.
For the compound `COc1ccc(COC=O)cc1`, the “odorant receptor agonist call” value in the assay with OR3A1 (Homo sapiens) was “inactive”.
For `CC1CCCCCCCCCCCCC(=O)C1` (stereo not drawn), the “odorant receptor agonist call” value with OR2W3 (Homo sapiens), with OR2Y1 (Homo sapiens), with OR2Z1 (Homo sapiens), with OR3A1 (Homo sapiens), with OR3A2 (Homo sapiens) and with OR3A3 (Homo sapiens) was “inactive” in each case.
On to `CCCCCC(S)C(C)CO` (stereo not drawn), for which the “odorant receptor agonist call” value with OR2W3 (Homo sapiens), with OR2W5P (Homo sapiens), with OR2Y1 (Homo sapiens), with OR2Z1 (Homo sapiens), with OR3A1 (Homo sapiens) and with OR3A2 (Homo sapiens) was “inactive” throughout. Besides, the “odorant receptor agonist call” value with OR3A3 (Homo sapiens) was “inactive”.
As for `CCC(O)c1ccccc1` (stereo not drawn), the “odorant receptor agonist call” value with OR3A1 (Homo sapiens) is “inactive”.
Same read-out and setting: in the case of `CC(C=O)Cc1ccccc1` (stereo not drawn) it was “active”; in that of `CCCCCCCC(=O)OCCCCCC`, “inactive”.
For `CCCCCCCCCCCCCC(=O)O`, in the assay with OR2W3 (Homo sapiens), the “odorant receptor agonist call” value was “inactive”.
Regarding `CCCCC(S)C(C)CO` (stereo not drawn), the “odorant receptor agonist call” value in the assay with OR2W3 (Homo sapiens), with OR2W5P (Homo sapiens), in the assay with OR2Y1 (Homo sapiens), with OR2Z1 (Homo sapiens), with OR3A1 (Homo sapiens) and with OR3A2 (Homo sapiens) was “inactive” in each case. The “odorant receptor agonist call” value with OR3A3 (Homo sapiens) is “inactive”.
As to `CC(C=O)Cc1ccc(C(C)(C)C)cc1` (stereo not drawn), the “odorant receptor agonist call” value with OR2W3 (Homo sapiens) was “inactive”. In addition, in the assay with OR3A1 (Homo sapiens), the “odorant receptor agonist call” value was “active”.
On to `CC(CC=O)c1ccccc1` (stereo not drawn), for which the “odorant receptor agonist call” value with OR3A1 (Homo sapiens) is “active”.
With `CC(=O)CCc1ccc(O)cc1`, in the assay with OR3A1 (Homo sapiens), the “odorant receptor agonist call” value was “inactive”.
On the same count and under the same terms, with `CC(C)CC=O` the entry was “inactive”; with `CC(CC=O)CCc1ccccc1` (stereo not drawn), “active”; with `OCC=Cc1ccccc1`, “inactive”.
For `Cc1cnc(C)c(C)n1`, the “odorant receptor agonist call” value with OR2W3 (Homo sapiens), with OR2W5P (Homo sapiens), in the assay with OR2Y1 (Homo sapiens), in the assay with OR2Y1, with OR2Z1 (Homo sapiens) and in the assay with OR3A1 (Homo sapiens) was “inactive” throughout. Also, the “odorant receptor agonist call” value in the assay with OR3A1, with OR3A2 (Homo sapiens), in the assay on OR3A2 R317K and in the assay with OR3A3 (Homo sapiens) was “inactive” throughout.
